Converted amounts (≈) assume the structure as drawn.
What was measured:
[1] = test system: Mycobacterium tuberculosis; assay: Antimycobacterial activity against multi-drug resistant Mycobacterium tuberculosis Praha 1 after 14 days; assay type: functional; conditions: Praha 1, 336 h
Method in brief: (§1)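 M. tuberculosis strains (H37Rv and clinical MDR/XDR isolates) tested by microdilution in Šula's semisynthetic medium. Compounds were dissolved in DMSO and tested at 32 to 0.03 µM in twofold steps. Inoculum was a 1.0 McFarland suspension diluted 10-3. Plates were incubated at 37 °C and read at 14 and 21 days.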

[2] = test system: Mycobacterium tuberculosis; assay: Antimycobacterial activity against multi-drug resistant Mycobacterium tuberculosis 7357/1998 after 14 days; assay type: functional; conditions: 7357/1998, 336 h; method in brief: as §1
[3] = test system: Mycobacterium tuberculosis; assay: Antimycobacterial activity against multi-drug resistant Mycobacterium tuberculosis 234/2005 after 21 days; assay type: functional; conditions: 234/2005, 504 h; method in brief: as §1
[4] = test system: Mycobacterium tuberculosis; assay: Antimycobacterial activity against multi-drug resistant Mycobacterium tuberculosis Praha 4 after 14 days; conditions: Praha 4, 336 h
[5] = test system: Mycobacterium tuberculosis; assay: Antimycobacterial activity against multi-drug resistant Mycobacterium tuberculosis 8666/2010 after 21 days; assay type: functional; conditions: 8666/2010, 504 h; method in brief: as §1
[6] = test system: Mycobacterium tuberculosis; assay: microbe, parasite or virus in culture; conditions: 234/2005, 336 h
[7] = test system: Mycobacterium tuberculosis; assay: Antimycobacterial activity against multi-drug resistant Mycobacterium tuberculosis 7357/1998 after 21 days; assay type: functional; conditions: 7357/1998, 504 h; method in brief: as §1
[8] = test system: Mycobacterium tuberculosis; assay: Antimycobacterial activity against multi-drug resistant Mycobacterium tuberculosis 8666/2010 after 14 days; assay type: functional; conditions: 8666/2010, 336 h; method in brief: as §1
[9] = test system: Mycobacterium tuberculosis; assay: Antimycobacterial activity against multi-drug resistant Mycobacterium tuberculosis Praha 1 after 21 days; assay type: functional; conditions: Praha 1, 504 h; method in brief: as §1
[10] = test system: Mycobacterium tuberculosis; assay: Antimycobacterial activity against multi-drug resistant Mycobacterium tuberculosis Praha 4 after 21 days; assay type: functional; conditions: Praha 4, 504 h; method in brief: as §1
[11] = test system: Mycobacterium tuberculosis; assay: Antimycobacterial activity against multi-drug resistant Mycobacterium tuberculosis 9449/2007 after 14 days; assay type: functional; conditions: 9449/2007, 336 h; method in brief: as §1
[12] = test system: Mycobacterium tuberculosis; assay: Antimycobacterial activity against multi-drug resistant Mycobacterium tuberculosis 9449/2007 after 21 days; assay type: functional; conditions: 9449/2007, 504 h; method in brief: as §1

Row | SMILES | MIC99 [1] [µM] | MIC99 [2] [µM] | MIC99 [3] [µM] | MIC99 [4] [µM] | MIC99 [5] [µM] | MIC99 [6] [µM] | MIC99 [7] [µM] | MIC99 [8] [µM] | MIC99 [9] [µM] | MIC99 [10] [µM] | MIC99 [11] [µM] | MIC99 [12] [µM]
1 | Cn1c(SCc2ccc(Cl)c(Cl)c2)nnc1-c1cc([N+](=O)[O-])cc([N+](=O)[O-])c1 | 0.06 (≈ 0.0264 µg/mL) | 0.06 (≈ 0.0264 µg/mL) | 0.06 (≈ 0.0264 µg/mL) | 0.06 (≈ 0.0264 µg/mL) | 0.06 (≈ 0.0264 µg/mL) | 0.06 (≈ 0.0264 µg/mL) | 0.06 (≈ 0.0264 µg/mL) | 0.06 (≈ 0.0264 µg/mL) | 0.06 (≈ 0.0264 µg/mL) | 0.06 (≈ 0.0264 µg/mL) | 0.06 (≈ 0.0264 µg/mL) | 0.06 (≈ 0.0264 µg/mL)
2 | O=[N+]([O-])c1cc(CSc2nnc(C3CCCCC3)n2Cc2ccccc2)cc(C(F)(F)F)c1 | 16 (≈ 7.62 µg/mL) | 16 (≈ 7.62 µg/mL) | 16 (≈ 7.62 µg/mL) | 16 (≈ 7.62 µg/mL) | 16 (≈ 7.62 µg/mL) | 16 (≈ 7.62 µg/mL) | 16 (≈ 7.62 µg/mL) | 16 (≈ 7.62 µg/mL) | 16 (≈ 7.62 µg/mL) | 16 (≈ 7.62 µg/mL) | 16 (≈ 7.62 µg/mL) | 16 (≈ 7.62 µg/mL)
3 | CO[C@H]1/C=C/O[C@@]2(C)Oc3c(C)c(O)c4c(O)c(c(/C=N/N5CCN(C)CC5)c(O)c4c3C2=O)NC(=O)/C(C)=C\C=C\[C@H](C)[C@H](O)[C@@H](C)[C@@H](O)[C@@H](C)[C@H](OC(C)=O)[C@@H]1C [RIFAMPIN] | > 8 | – | – | > 8 | – | > 8 | > 8 | > 8 | – | – | – | > 8
4 | CCCSc1nnc(-c2cc([N+](=O)[O-])cc([N+](=O)[O-])c2)n1Cc1ccccc1 | 0.125 (≈ 0.0499 µg/mL) | 0.125 (≈ 0.0499 µg/mL) | 0.125 (≈ 0.0499 µg/mL) | 0.125 (≈ 0.0499 µg/mL) | 0.125 (≈ 0.0499 µg/mL) | 0.06 (≈ 0.024 µg/mL) | 0.06 (≈ 0.024 µg/mL) | 0.06 (≈ 0.024 µg/mL) | 0.125 (≈ 0.0499 µg/mL) | 0.125 (≈ 0.0499 µg/mL) | 0.125 (≈ 0.0499 µg/mL) | 0.06 (≈ 0.024 µg/mL)
5 | O=[N+]([O-])c1cc(-c2nnc(SCc3ccc(Cl)c(Cl)c3)n2Cc2ccccc2)cc(C(F)(F)F)c1 | 2 (≈ 1.08 µg/mL) | 2 (≈ 1.08 µg/mL) | 2 (≈ 1.08 µg/mL) | 2 (≈ 1.08 µg/mL) | 2 (≈ 1.08 µg/mL) | 2 (≈ 1.08 µg/mL) | 2 (≈ 1.08 µg/mL) | 2 (≈ 1.08 µg/mL) | 2 (≈ 1.08 µg/mL) | 2 (≈ 1.08 µg/mL) | 2 (≈ 1.08 µg/mL) | 2 (≈ 1.08 µg/mL)
6 | O=[N+]([O-])c1cc(-c2nnc(SCc3ccc(Br)cc3)n2Cc2ccccc2)cc([N+](=O)[O-])c1 | 0.125 (≈ 0.0658 µg/mL) | 0.25 (≈ 0.132 µg/mL) | 0.25 (≈ 0.132 µg/mL) | 0.125 (≈ 0.0658 µg/mL) | 0.25 (≈ 0.132 µg/mL) | 0.125 (≈ 0.0658 µg/mL) | 0.125 (≈ 0.0658 µg/mL) | 0.25 (≈ 0.132 µg/mL) | 0.25 (≈ 0.132 µg/mL) | 0.25 (≈ 0.132 µg/mL) | 0.25 (≈ 0.132 µg/mL) | 0.125 (≈ 0.0658 µg/mL)
7 | O=[N+]([O-])c1cc(-c2nnc(SCc3ccc(Cl)cc3)n2Cc2ccccc2)cc([N+](=O)[O-])c1 | 0.125 (≈ 0.0602 µg/mL) | 0.25 (≈ 0.12 µg/mL) | 0.25 (≈ 0.12 µg/mL) | 0.125 (≈ 0.0602 µg/mL) | 0.25 (≈ 0.12 µg/mL) | 0.125 (≈ 0.0602 µg/mL) | 0.125 (≈ 0.0602 µg/mL) | 0.125 (≈ 0.0602 µg/mL) | 0.25 (≈ 0.12 µg/mL) | 0.25 (≈ 0.12 µg/mL) | 0.25 (≈ 0.12 µg/mL) | 0.125 (≈ 0.0602 µg/mL)
8 | CCCCCCn1c(SCc2cc([N+](=O)[O-])cc([N+](=O)[O-])c2)nnc1-c1ccccc1 | 1 (≈ 0.442 µg/mL) | 2 (≈ 0.883 µg/mL) | 2 (≈ 0.883 µg/mL) | 2 (≈ 0.883 µg/mL) | 2 (≈ 0.883 µg/mL) | 2 (≈ 0.883 µg/mL) | 1 (≈ 0.442 µg/mL) | 1 (≈ 0.442 µg/mL) | 2 (≈ 0.883 µg/mL) | 4 (≈ 1.77 µg/mL) | 2 (≈ 0.883 µg/mL) | 1 (≈ 0.442 µg/mL)
9 | O=[N+]([O-])c1cc(-c2nnc(SCc3ccccc3)n2Cc2ccccc2)cc([N+](=O)[O-])c1 | 0.03 (≈ 0.0134 µg/mL) | 0.03 (≈ 0.0134 µg/mL) | 0.03 (≈ 0.0134 µg/mL) | 0.03 (≈ 0.0134 µg/mL) | 0.03 (≈ 0.0134 µg/mL) | 0.03 (≈ 0.0134 µg/mL) | 0.03 (≈ 0.0134 µg/mL) | 0.03 (≈ 0.0134 µg/mL) | 0.03 (≈ 0.0134 µg/mL) | 0.03 (≈ 0.0134 µg/mL) | 0.03 (≈ 0.0134 µg/mL) | 0.03 (≈ 0.0134 µg/mL)
10 | CCCCCCCCSc1nnc(-c2cc([N+](=O)[O-])cc([N+](=O)[O-])c2)n1Cc1ccccc1 | 0.125 (≈ 0.0587 µg/mL) | 0.25 (≈ 0.117 µg/mL) | 0.25 (≈ 0.117 µg/mL) | 0.125 (≈ 0.0587 µg/mL) | 0.25 (≈ 0.117 µg/mL) | 0.125 (≈ 0.0587 µg/mL) | 0.125 (≈ 0.0587 µg/mL) | 0.125 (≈ 0.0587 µg/mL) | 0.25 (≈ 0.117 µg/mL) | 0.25 (≈ 0.117 µg/mL) | 0.25 (≈ 0.117 µg/mL) | 0.125 (≈ 0.0587 µg/mL)
11 | CN[C@@H]1[C@H](O[C@H]2[C@H](O[C@H]3[C@H](O)[C@@H](O)[C@H](N=C(N)N)[C@@H](O)[C@@H]3N=C(N)N)O[C@@H](C)[C@]2(O)C=O)O[C@@H](CO)[C@H](O)[C@H]1O [STREPTOMYCIN] | – | – | – | > 32 | – | – | > 32 | > 32 | – | – | – | > 32
